# Data reported in ChEMBL document CHEMBL3244150, “Semisynthetic cephalosporins. Synthesis and structure-activity relationships of analogues with 7-acyl groups derived from 2-(cyanomethylthio)acetic acid or 2-[(2,2,2-trifluoroethyl)thio]acetic acid and their sulfoxides and sulfones” (1977).
# Activity calls are given as the source filed them. The calls are words filed in the database; no cut-off is given here.
# What was measured:
# [1] = system: Staphylococcus aureus; experiment: Antibacterial activity against penicillin G-resistant Staphylococcus aureus HH 127 after overnight incubation by twofold agar dilution method; assay type: functional
# Outline: (§1)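 MIC (ug/ml) determined by twofold agar dilution on Trypticase soy agar buffered to pH 6.0.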
# [2] = system: Salmonella paratyphi; experiment: Antibacterial activity against Salmonella paratyphi ATCC 12176 after overnight incubation by twofold agar dilution method; assay type: functional, Salmonella enterica subsp. enterica serovar Paratyphi A; details: Salmonella enterica; outline: as §1
# [3] = system: Escherichia coli; experiment: Antibacterial activity against Escherichia coli 12140 after overnight incubation by twofold agar dilution method; assay type: functional
# Outline: (§2)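 Twofold agar dilution on Trypticase soy agar buffered to pH 6.0. MIC recorded in ug/ml.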
# [4] = system: Enterococcus faecalis; experiment: Antibacterial activity against Streptococcus faecalis after overnight incubation by twofold agar dilution method; assay type: functional; outline: as §2
# [5] = system: Klebsiella aerogenes; experiment: Antibacterial activity against Enterobacter aerogenes ATCC 13048 after overnight incubation by twofold agar dilution method; assay type: functional; outline: as §2
# [6] = system: Shigella flexneri; experiment: Antibacterial activity against Shigella paradysenteriae HH 117 after overnight incubation by twofold agar dilution method; assay type: functional; outline: as §1
# [7] = system: Pseudomonas aeruginosa; experiment: Antibacterial activity against Pseudomonas aeruginosa after overnight incubation by twofold agar dilution method; assay type: functional, organism-based; outline: as §2
# [8] = system: Klebsiella pneumoniae; experiment: Antibacterial activity against Klebsiella pneumoniae 4200 after overnight incubation by twofold agar dilution method; assay type: functional; outline: as §2
# [9] = system: Escherichia coli; experiment: Antibacterial activity against Escherichia coli 12140 infected in sc dosed mouse assessed as mouse survival after 3 days; assay type: functional; details: Escherichia coli, 12140, sc, 72 h; read-out: PD50
# Outline: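 Mice infected ip with approximately 2 X 10 organisms per mouse of E. coli 12140 culture diluted in 5% hog gastric mucin (uniformly lethal). Fourfold dilutions dosed sc in equally divided portions at 1 and 5 h postinfection; five groups of ten mice each. Survivors observed for 3 days. PD50 = total dose (mg/kg) protecting 50% of mice, calculated by Litchfield and Wilcoxon method.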
SMILES,MIC [1] [µg/mL],MIC [2] [µg/mL],MIC [3] [µg/mL],MIC [4] [µg/mL],MIC [5] [µg/mL],MIC [6] [µg/mL],Activity [7],MIC [8] [µg/mL],ED50 [9] [mg/kg]
CC(=O)OCC1=C(C(=O)O)N2C(=O)[C@@H](NC(=O)Cc3cccs3)[C@H]2SC1 [CEPHALOTHIN],0.2,1.6,3.1,> 13,50,6.3,inactive,3.1,50
CC(=O)OCC1=C(C(=O)[O-])N2C(=O)[C@@H](NC(=O)C[S+]([O-])CC#N)[C@H]2SC1.[Na+] (stereo not given in full),1.6,3.1,12.5,> 13,25,6.3,inactive,6.3,21
Cn1nnnc1SCC1=C(C(=O)O)N2C(=O)[C@@H](NC(=O)CSC(F)(F)F)[C@H]2SC1 [CEFAZAFLUR],0.4,0.4,0.4,> 13,1.6,0.2,inactive,0.8,2
Cn1nnnc1SCC1=C(C(=O)[O-])N2C(=O)[C@@H](NC(=O)CSCC(F)(F)F)[C@H]2SC1.[Na+],0.2,0.8,1.6,> 13,6.3,0.4,inactive,3.1,11
Cc1nnc(SCC2=C(C(=O)[O-])N3C(=O)[C@@H](NC(=O)C[S+]([O-])CC(F)(F)F)[C@H]3SC2)s1.[Na+] (stereo not given in full),0.8,1.6,3.1,> 13,6.3,0.8,inactive,3.1,6
CC(=O)OCC1=C(C(=O)[O-])N2C(=O)[C@@H](NC(=O)CSCC(F)(F)F)[C@H]2SC1.[Na+],0.4,6.3,6.3,> 13,50,6.3,inactive,3.1,184
Cn1nnnc1SCC1=C(C(=O)[O-])N2C(=O)[C@@H](NC(=O)C[S+]([O-])CC(F)(F)F)[C@H]2SC1.[Na+] (stereo not given in full),1.6,1.6,0.8,> 13,6.3,0.4,inactive,0.4,1.5
CC(=O)OCC1=C(C(=O)O)N2C(=O)[C@@H](NC(=O)CC#N)[C@H]2SC1 [CEPHACETRILE],0.4,3.1,6.3,> 13,6.3,3.1,inactive,3.1,25
Cc1nnc(SCC2=C(C(=O)[O-])N3C(=O)[C@@H](NC(=O)C[S+]([O-])CC#N)[C@H]3SC2)s1.[Na+] (stereo not given in full),0.8,0.8,3.1,> 13,6.3,0.8,inactive,1.6,22
Cc1nnc(SCC2=C(C(=O)O)N3C(=O)[C@@H](NC(=O)CS(=O)(=O)CC#N)[C@H]3SC2)s1,1.6,6.3,6.3,> 13,12.5,3.1,inactive,6.3,15
CC(=O)OCC1=C(C(=O)[O-])N2C(=O)[C@@H](NC(=O)CS(=O)(=O)CC(F)(F)F)[C@H]2SC1.[Na+],3.1,3.1,25,> 13,50,12.5,inactive,6.3,100
Cc1nnc(SCC2=C(C(=O)[O-])N3C(=O)[C@@H](NC(=O)CSCC#N)[C@H]3SC2)s1.[Na+],0.2,1.6,1.6,> 13,> 200,1.6,inactive,1.6,14
CC(=O)OCC1=C(C(=O)[O-])N2C(=O)[C@@H](NC(=O)C[S+]([O-])CC(F)(F)F)[C@H]2SC1.[Na+] (stereo not given in full),0.8,1.6,6.3,> 13,6.3,3.1,inactive,3.1,25
CC(=O)OCC1=C(C(=O)O)N2C(=O)[C@@H](NC(=O)CS(=O)(=O)CC#N)[C@H]2SC1,1.6,3.1,6.3,> 13,50,6.3,inactive,25,35
Cc1nnc(SCC2=C(C(=O)[O-])N3C(=O)[C@@H](NC(=O)CS(=O)(=O)CC(F)(F)F)[C@H]3SC2)s1.[Na+],1.6,6.3,6.3,> 13,12.5,6.3,inactive,6.3,35
CC(=O)OCC1=C(C(=O)[O-])N2C(=O)[C@@H](NC(=O)CSCC#N)[C@H]2SC1.[Na+],0.2,1.6,6.3,> 13,> 200,6.3,inactive,1.6,> 200
Cn1nnnc1SCC1=C(C(=O)[O-])N2C(=O)[C@@H](NC(=O)CSCC#N)[C@H]2SC1.[Na+],0.4,0.4,0.8,> 13,12.5,0.8,inactive,1.6,11
Cc1nnc(SCC2=C(C(=O)O)N3C(=O)[C@@H](NC(=O)Cn4cnnn4)[C@H]3SC2)s1 [CEFAZOLIN],0.4,0.8,0.8,> 13,1.6,0.4,inactive,0.8,6
Cc1nnc(SCC2=C(C(=O)[O-])N3C(=O)[C@@H](NC(=O)CSCC(F)(F)F)[C@H]3SC2)s1.[Na+],0.2,6.3,6.3,> 13,25,1.6,inactive,6.3,33
Cn1nnnc1SCC1=C(C(=O)[O-])N2C(=O)[C@@H](NC(=O)C[S+]([O-])CC#N)[C@H]2SC1.[Na+] (stereo not given in full),1.6,0.8,1.6,> 13,12.5,1.6,inactive,1.6,10
